In ChEMBL document CHEMBL3784993, “Synthesis and anticancer activity of some 5-fluoro-2'-deoxyuridine phosphoramidates” (Bioorg Med Chem, 2016):

How the values were obtained:
HeLa [1] = assay: Cytotoxicity against human HeLa cells after 72 hrs by SRB assay; format: functional, cell-based
Method in brief: (§1)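 SRB protein-stain assay. Cells were seeded at about 10,000 per well and grown 24 h to a partial monolayer. They were then exposed for 72 h at 37 °C (5% CO2, 90% RH) to six concentrations: 0.1, 0.2, 1, 2, 10 and 20 µM. Final DMSO was ≤0.1%. Cells were TCA-fixed and stained with 0.4% SRB, and OD was read at 490 nm. Survival was expressed versus untreated cells. Cytarabine served as internal standard, with three experiments.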

[2] = Cytotoxicity against HDF cells after 72 hrs by SRB assay; format: cell-based; details: Homo sapiens
HepG2 [3] = assay: Cytotoxicity against human HepG2 cells after 72 hrs by SRB assay; format: functional, cell-based; details: HepG2, 72 h
MCF7 [4] = assay: Cytotoxicity against human MCF7cells after 72 hrs by SRB assay; format: functional, cell-based; details: MCF7, 72 h
KB = assay: Cytotoxicity against human KB cells after 72 hrs by SRB assay; format: functional, cell-based; method in brief: as §1
HeLa [5] = assay: Selectivity index, ratio of IC50 for HDF cells to IC50 for human HeLa cells; format: functional
Method in brief: (§2)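 SI is calculated as the IC50 in normal human dermal fibroblasts (HDF) divided by the IC50 in the respective cancer line. Both values come from 72 h SRB assays. SD is from three independent experiments.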

[6] = Selectivity index, ratio of IC50 for HDF cells to IC50 for human KB cells; format: functional; method in brief: as §2
HepG2 [7] = assay: Selectivity index, ratio of IC50 for HDF cells to IC50 for human HepG2 cells; format: functional; method in brief: as §2
MCF7 [8] = assay: Selectivity index, ratio of IC50 for HDF cells to IC50 for human MCF7 cells; format: functional; method in brief: as §2
143B [9] = assay: Cytotoxicity against human thymidine kinase deficient 143B cells after 72 hrs by SRB assay; format: functional, cell-based; method in brief: as §1
143B [10] = assay: Selectivity index, ratio of IC50 for HDF cells to IC50 for human 143B cells; format: functional; method in brief: as §2
143B [11] = assay: Cytotoxicity against human 143B cells after 72 hrs by SRB assay; format: functional, cell-based; method in brief: as §1
MCF7 [12] = assay: Potency index, ratio of IC50 for 5-fluoro-2'-deoxyuridine to IC50 for test compound for cytotoxicity against human MCF7cells after 72 hrs by SRB assay; format: functional
HeLa [13] = assay: Cytotoxicity against human HeLa cells after 72 hrs in presence of human recombinant cytochrome P450 isoform mixture by SRB assay; format: functional, cell-based

SMILES	IC50 (HeLa [1])	IC50 [2]	IC50 (HepG2 [3])	IC50 (MCF7 [4])	IC50 (KB)	Ratio IC50 (HeLa [5])	Ratio IC50 [6]	Ratio IC50 (HepG2 [7])	Ratio IC50 (MCF7 [8])	IC50 (143B [9])	Ratio IC50 (143B [10])	IC50 (143B [11])	Ratio IC50 (MCF7 [12])	IC50 (HeLa [13])
COC(=O)[C@H](C)NP(=O)(OC[C@H]1O[C@@H](n2cc(F)c(=O)[nH]c2=O)C[C@@H]1O)Oc1ccccc1 (stereo not given in full)	23.5 µM	43.1 µM	25.9 µM	29.1 µM	18 µM	–	–	–	–	–	–	–	–	–
O=c1[nH]c(=O)n([C@H]2C[C@H](O)[C@@H](COP(=O)(NCC(F)(F)F)Oc3ccc(Cl)cc3)O2)cc1F (stereo not given in full)	3.09 µM	4.19 µM	3.48 µM	1.82 µM	1.93 µM	1.36	2.17	1.2	2.3	2.51 µM	2.33	1.8 µM	–	–
CCNP(=O)(OC[C@H]1O[C@@H](n2cc(F)c(=O)[nH]c2=O)C[C@@H]1OC(=O)OC(C)(C)C)Oc1ccc(Cl)cc1 (stereo not given in full)	2.66 µM	6.02 µM	4.26 µM	1.42 µM	3.37 µM	2.26	1.79	1.41	4.24	9.11 µM	1.37	4.4 µM	9	–
CCCCNP(=O)(OC[C@H]1O[C@@H](n2cc(F)c(=O)[nH]c2=O)C[C@@H]1O)Oc1ccc(Cl)cc1 (stereo not given in full)	> 100 µM	> 100 µM	> 100 µM	> 100 µM	> 100 µM	–	–	–	–	–	–	–	–	> 100 µM
COC(=O)[C@H](C)NP(=O)(OC[C@H]1O[C@@H](n2cc(F)c(=O)[nH]c2=O)C[C@@H]1O)Oc1ccc(Cl)cc1 (stereo not given in full)	4.11 µM	18.4 µM	6.65 µM	4.54 µM	4.22 µM	4.49	4.37	2.77	4.06	8.67 µM	4.58	4.03 µM	–	–
CC(C)(C)OC(=O)O[C@H]1C[C@H](n2cc(F)c(=O)[nH]c2=O)O[C@@H]1COP(=O)(NCC(F)(F)F)Oc1ccc(Cl)cc1 (stereo not given in full)	14.6 µM	37.1 µM	18.8 µM	4.05 µM	14.6 µM	–	–	–	–	2.01 µM	–	0.28 µM	–	–
C=CCNP(=O)(OC[C@H]1O[C@@H](n2cc(F)c(=O)[nH]c2=O)C[C@@H]1OC(=O)OC(C)(C)C)Oc1ccc(Cl)cc1 (stereo not given in full)	19.1 µM	27.2 µM	17 µM	12.8 µM	16.5 µM	–	–	–	–	–	–	–	–	–
CCCCNP(=O)(OC[C@H]1O[C@@H](n2cc(F)c(=O)[nH]c2=O)C[C@@H]1OC(=O)OC(C)(C)C)Oc1ccc(Cl)cc1 (stereo not given in full)	76 µM	87 µM	64.2 µM	80.1 µM	66.4 µM	–	–	–	–	–	–	–	–	71.4 µM
CCCNP(=O)(OC[C@H]1O[C@@H](n2cc(F)c(=O)[nH]c2=O)C[C@@H]1OC(=O)OC(C)(C)C)Oc1ccc(Cl)cc1 (stereo not given in full)	49.3 µM	61.1 µM	26 µM	20.8 µM	27.2 µM	–	–	–	–	–	–	–	–	45.2 µM
CC(C)(C)OC(=O)O[C@H]1C[C@H](n2cc(F)c(=O)[nH]c2=O)O[C@@H]1COP(=O)(NCCCN=[N+]=[N-])Oc1ccc(Cl)cc1 (stereo not given in full)	52.5 µM	57.2 µM	46.9 µM	58.5 µM	54.9 µM	–	–	–	–	–	–	–	–	24.1 µM
[N-]=[N+]=NCCCNP(=O)(OC[C@H]1O[C@@H](n2cc(F)c(=O)[nH]c2=O)C[C@@H]1O)Oc1ccc(Cl)cc1 (stereo not given in full)	22.2 µM	41 µM	22.6 µM	27 µM	22.6 µM	–	–	–	–	–	–	–	–	13.5 µM
C=CCNP(=O)(OC[C@H]1O[C@@H](n2cc(F)c(=O)[nH]c2=O)C[C@@H]1O)Oc1ccc(Cl)cc1 (stereo not given in full)	89.3 µM	92.1 µM	96.7 µM	94.5 µM	38.7 µM	–	–	–	–	–	–	–	–	–
CC(C)(C)OC(=O)O[C@H]1C[C@H](n2cc(F)c(=O)[nH]c2=O)O[C@@H]1COP(=O)(NCCCCN=[N+]=[N-])Oc1ccc(Cl)cc1 (stereo not given in full)	36 µM	48.3 µM	58.9 µM	35.4 µM	35.6 µM	–	–	–	–	–	–	–	–	17.7 µM
